# Measurements published in paper PMC3100417 (Biomaterials, 2011).
# Legend:
# Recombinant rat β-NGF = Recombinant rat β-NGF (Rattus norvegicus, UniProt P25427); experiment: NGF binding and release from hydrogels; settings: for NGF remaining in solution after incubation: 10 ng/well NGF in uDMEM, 2 h, ELISA, 10% PEG hydrogels, 5 mM peptide; for release of NGF from hydrogels: monitored over 48 h after initial binding
# In short: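 Recombinant rat β-NGF at 0.05 µg/mL final in uDMEM added. Media collected with replacement at 2, 4, 6, 24 and 48 h and stored at −80 °C. Sandwich ELISA gave bound NGF and cumulative release.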
# radiolabeled lipoplexes = experiment: DNA binding and release of lipoplexes to hydrogel surfaces; settings: for amount of bound DNA retained: release study, by day 6
# In short: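 Cell-free hydrogels carrying 5 mM RDG, KDKG, K4 or K8 peptide, washed immediately and after 1 h swelling in uDMEM. Radiolabelled TransFast–plasmid lipoplexes in uDMEM added at 2 µg DNA/well for 2 h at room temperature. Unbound solution removed and scintillation-counted. Gels washed twice with uDMEM immediately and at 2, 4 and 6 h, then sampled periodically with replacement for 6 days. Counts converted to DNA via standard curve.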
# [1] = cited from earlier work
# Recombinant rat β-NGF, sequence (P25427 122-241): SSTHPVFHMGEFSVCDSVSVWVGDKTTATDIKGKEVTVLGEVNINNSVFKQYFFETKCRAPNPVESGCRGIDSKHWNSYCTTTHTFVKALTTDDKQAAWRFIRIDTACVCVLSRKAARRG
Substance,NGF remaining in solution after incubation (Recombinant rat β-NGF) [ng],release of NGF from hydrogels (Recombinant rat β-NGF),"mean quantity of vector bound, greater than KDKG and RDG conditions (radiolabeled lipoplexes; throughout the 6-day release study)",amount of bound DNA retained (radiolabeled lipoplexes) [%],"diffusivity of NGF, DN [1]","rate constant for NGF degradation, kdeg ([1]; in buffered solution) [s⁻¹]"
GCGKKKK [K4],3.4,intermediate between the RDG and K8 conditions,approximately 5%,,,
GCGYGKKKKKKKK [K8],3.2,lowest,,41,,
GCGYGRDGSPG [reference compound],3.8,,,20,,
NGF: nerve growth factor protein,,,,,12 × 10^−7 cm^2/s,4.83e-05
